ChEMBL document CHEMBL1255376, “Comparative surveillance study of telavancin activity against recently collected gram-positive clinical isolates from across the United States” (2008)

What was measured:
[1] = tested on: Mammaliicoccus sciuri; assay: Antibacterial activity against methicillin-susceptible coagulase-negative Staphylococcus sciuri clinical isolate by broth microdilution method; type: functional
In short: (§1)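 MICs by CLSI broth microdilution in frozen trays pre-loaded with serial dilutions of each agent. Quality-control strains run in parallel: E. faecalis ATCC 29212 and ATCC 51299, S. aureus ATCC 29213, S. pneumoniae ATCC 49619. Comparator susceptibility categories follow CLSI breakpoints. Methicillin resistance in staphylococci assigned from the oxacillin MIC.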

[2] = tested on: Mammaliicoccus sciuri; assay: Antibacterial activity against methicillin-resistant coagulase-negative Staphylococcus sciuri clinical isolate by broth microdilution method; type: functional; in short: as §1
[3] = tested on: Streptococcus equinus; assay: Antibacterial activity against Streptococcus bovis clinical isolate by broth microdilution method; type: functional
In short: (§2)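 MIC by CLSI broth microdilution in frozen microtiter trays holding serial dilutions of each agent, prepared from standard laboratory powders. E. faecalis ATCC 29212 and ATCC 51299, S. aureus ATCC 29213 and S. pneumoniae ATCC 49619 run in parallel as quality-control strains. Comparator susceptibility interpreted with CLSI breakpoints.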

[4] = tested on: Staphylococcus xylosus; assay: Antibacterial activity against methicillin-susceptible coagulase-negative Staphylococcus xylosus clinical isolate by broth microdilution method; type: functional; in short: as §1
[5] = tested on: Staphylococcus epidermidis; assay: Antibacterial activity against methicillin-susceptible coagulase-negative Staphylococcus epidermidis clinical isolate by broth microdilution method; type: functional; in short: as §1
[6] = tested on: Staphylococcus cohnii; assay: Antibacterial activity against methicillin-susceptible coagulase-negative Staphylococcus cohnii clinical isolate by broth microdilution method; type: functional; in short: as §1
[7] = tested on: Staphylococcus hominis; assay: Antibacterial activity against methicillin-susceptible coagulase-negative Staphylococcus hominis clinical isolate by broth microdilution method; type: functional; in short: as §1
[8] = tested on: Staphylococcus cohnii; assay: Antibacterial activity against methicillin-resistant coagulase-negative Staphylococcus cohnii clinical isolate by broth microdilution method; type: functional; in short: as §1
[9] = tested on: Staphylococcus; assay: Antibacterial activity against methicillin-susceptible coagulase-negative unspeciated Staphylococcus clinical isolate by broth microdilution method; type: functional; in short: as §1
[10] = tested on: Streptococcus intermedius; assay: Antibacterial activity against Streptococcus intermedius clinical isolate by broth microdilution method; type: functional; in short: as §2
[11] = tested on: Staphylococcus saprophyticus; assay: Antibacterial activity against methicillin-susceptible coagulase-negative Staphylococcus saprophyticus clinical isolate by broth microdilution method; type: functional; in short: as §1
[12] = tested on: Staphylococcus capitis; assay: Antibacterial activity against methicillin-susceptible coagulase-negative Staphylococcus capitis clinical isolate by broth microdilution method; type: functional; in short: as §1
[13] = tested on: Enterococcus faecium; assay: Antibacterial activity against vancomycin-resistant and teichoplanin-susceptible Enterococcus faecium clinical isolate by broth microdilution method; type: functional; in short: as §1
[14] = tested on: Staphylococcus aureus; assay: Antibacterial activity against daptomycin-nonsusceptible Staphylococcus aureus isolate 1285404 by broth microdilution method
[15] = tested on: Enterococcus faecium; assay: Antibacterial activity against vancomycin-susceptible Enterococcus faecium clinical isolate by broth microdilution method; type: functional; in short: as §2
[16] = tested on: Staphylococcus aureus; assay: Antibacterial activity against methicillin-resistant Staphylococcus aureus clinical isolate by broth microdilution method; type: functional; in short: as §1
[17] = tested on: Streptococcus oralis; assay: Antibacterial activity against Streptococcus oralis clinical isolate by broth microdilution method; type: functional; in short: as §2
[18] = tested on: Staphylococcus haemolyticus; assay: Antibacterial activity against methicillin-resistant coagulase-negative Staphylococcus haemolyticus clinical isolate by broth microdilution method; type: functional; in short: as §1
[19] = tested on: Streptococcus pyogenes; assay: Antibacterial activity against Streptococcus pyogenes clinical isolate by broth microdilution method; type: functional; in short: as §2
[20] = tested on: Enterococcus faecalis; assay: Antibacterial activity against vancomycin-resistant and teichoplanin-susceptible Enterococcus faecalis clinical isolate by broth microdilution method; type: functional; in short: as §1
[21] = tested on: Staphylococcus saprophyticus; assay: Antibacterial activity against methicillin-resistant coagulase-negative Staphylococcus saprophyticus clinical isolate by broth microdilution method; type: functional; in short: as §1
[22] = tested on: Staphylococcus warneri; assay: Antibacterial activity against methicillin-susceptible coagulase-negative Staphylococcus warneri clinical isolate by broth microdilution method; type: functional; in short: as §1
[23] = tested on: Staphylococcus simulans; assay: Antibacterial activity against methicillin-susceptible coagulase-negative Staphylococcus simulans clinical isolate by broth microdilution method; type: functional; in short: as §1
[24] = Antibacterial activity against Streptococcus sp. Group G clinical isolate by broth microdilution method; type: functional; in short: as §2

CCCCCCCCCC(=O)N[C@@H](Cc1c[nH]c2ccccc12)C(=O)N[C@H](CC(N)=O)C(=O)N[C@@H](CC(=O)O)C(=O)N[C@@H]1C(=O)NCC(=O)N[C@@H](CCCN)C(=O)N[C@@H](CC(=O)O)C(=O)N[C@H](C)C(=O)N[C@@H](CC(=O)O)C(=O)NCC(=O)N[C@H](CO)C(=O)N[C@@H]([C@H](C)CC(=O)O)C(=O)N[C@@H](CC(=O)c2ccccc2N)C(=O)O[C@@H]1C
4 µg/mL: MIC90 [13] | MIC90 [15]
1 µg/mL: MIC90 [1] | MIC90 [2] | MIC90 [3] | MIC90 [4] | MIC90 [5] | MIC90 [6] | MIC90 [7] | MIC90 [8] | MIC90 [9] | MIC90 [10] | MIC90 [11] | MIC90 [12] | MIC90 [17] | MIC90 [18] | MIC90 [21] | MIC90 [22] | MIC90 [23]
0.25 µg/mL: MIC50 [3] | MIC50 [10] | MIC50 [17] | MIC90 [24]
0.5 µg/mL: MIC50 [2] | MIC50 [4] | MIC50 [5] | MIC50 [6] | MIC50 [7] | MIC50 [8] | MIC50 [9] | MIC50 [11] | MIC50 [12] | MIC50 [16] | MIC90 [16] | MIC50 [18] | MIC [20] | MIC50 [21] | MIC50 [22] | MIC50 [23]
2 µg/mL: MIC50 [13] | MIC50 [15]
> 1 µg/mL: MIC [14]
0.06 µg/mL: MIC50 [19] | MIC90 [19] | MIC50 [24]
